Test results as given in ChEMBL document CHEMBL5365542, “Difluoromethyl-1,3,4-oxadiazoles Are Selective, Mechanism-Based, and Essentially Irreversible Inhibitors of Histone Deacetylase 6” (J Med Chem, 2023).
Numbering of substitutions follows the chain as printed. Activity calls are given as the source filed them. No cut-off for these calls is given here.

How the values were obtained:
[1] = system: T1, Histone deacetylase 6 (Danio rerio), F8W4B7 [H574A]; assay: Irreversible inhibition of Danio rerio HDAC6 H574A mutant catalytic domain 2 assessed as enzyme catalysed ring opening by measuring reduction in 2-(Benzylamino)-N'-(2,2-difluoroacetyl)pyrimidine-5-carbohydrazide formation at 100 uM incubated overnight by LC-MS analysis
T1 sequence (whole entry): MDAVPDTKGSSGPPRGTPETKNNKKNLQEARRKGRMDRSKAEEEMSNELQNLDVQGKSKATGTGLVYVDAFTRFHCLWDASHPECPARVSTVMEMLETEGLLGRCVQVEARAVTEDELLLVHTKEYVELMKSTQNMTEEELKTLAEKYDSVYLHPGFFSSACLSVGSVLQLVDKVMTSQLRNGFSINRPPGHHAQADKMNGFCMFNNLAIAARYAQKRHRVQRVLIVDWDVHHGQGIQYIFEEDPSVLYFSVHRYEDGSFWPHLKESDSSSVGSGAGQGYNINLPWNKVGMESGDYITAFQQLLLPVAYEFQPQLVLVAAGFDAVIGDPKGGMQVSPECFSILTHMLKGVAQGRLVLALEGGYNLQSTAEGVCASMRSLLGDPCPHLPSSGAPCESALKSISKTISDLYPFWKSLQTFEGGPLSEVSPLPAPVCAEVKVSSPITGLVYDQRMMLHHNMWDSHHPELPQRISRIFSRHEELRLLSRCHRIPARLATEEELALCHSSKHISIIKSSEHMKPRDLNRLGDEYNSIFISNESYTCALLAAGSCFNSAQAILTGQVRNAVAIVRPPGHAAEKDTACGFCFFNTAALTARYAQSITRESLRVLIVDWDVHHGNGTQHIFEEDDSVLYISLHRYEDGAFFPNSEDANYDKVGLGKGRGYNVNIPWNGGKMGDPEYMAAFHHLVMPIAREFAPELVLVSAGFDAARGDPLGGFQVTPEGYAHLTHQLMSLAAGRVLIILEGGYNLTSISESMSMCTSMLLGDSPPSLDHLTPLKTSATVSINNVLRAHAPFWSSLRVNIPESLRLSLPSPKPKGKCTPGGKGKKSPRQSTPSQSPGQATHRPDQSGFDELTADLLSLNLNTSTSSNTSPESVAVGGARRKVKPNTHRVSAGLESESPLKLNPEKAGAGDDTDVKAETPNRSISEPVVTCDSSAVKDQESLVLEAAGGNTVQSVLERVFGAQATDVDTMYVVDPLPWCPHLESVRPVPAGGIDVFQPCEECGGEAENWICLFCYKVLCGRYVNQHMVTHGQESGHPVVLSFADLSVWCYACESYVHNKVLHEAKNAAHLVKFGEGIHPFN
Procedure, shortened: (§1)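 Zebrafish HDAC6 CD2 mutants were made by site-directed mutagenesis and expressed in BL21(DE3). Enzyme at 50 μM was incubated overnight with 100 μM inhibitor in 50 mM HEPES pH 7.5, 100 mM KCl, 1 mM TCEP, 5% glycerol; an enzyme-free control was included. Protein was methanol-precipitated and filtered, and products were analysed by C18 UPLC-MS with a 2-min gradient.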

[2] = system: T1, Histone deacetylase 6 (Danio rerio), F8W4B7 [H574A]; assay: Irreversible inhibition of Danio rerio HDAC6 H574A mutant catalytic domain 2 assessed as enzyme catalysed ring opening by measuring reduction in 2-(Benzylamino)pyrimidine-5-carbohydrazide formation at 100 uM incubated overnight by LC-MS analysis; procedure, shortened: as §1
[3] = biological target: T2, Histone deacetylase 6 (Danio rerio) (UniProt F8W4B7); assay: Irreversible inhibition of Danio rerio HDAC6 catalytic domain 2 assessed as enzyme catalysed ring opening by measuring 2-(Benzylamino)pyrimidine-5-carbohydrazide level at 100 uM incubated overnight by LC-MS analysis
T2 sequence (whole entry): T1 sequence (whole entry) with A574H
Procedure, shortened: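 Danio rerio HDAC6 catalytic domain 2 (zCD2), 50 μM, in 50 mM HEPES pH 7.5, 100 mM KCl, 1 mM TCEP, 5% glycerol, incubated overnight with 100 μM inhibitor (100 μL). Enzyme-free inhibitor controls run in parallel. Protein precipitated with methanol and filtered. Filtrate analysed by C18 reverse-phase UPLC-MS with a 2-min H2O/MeCN gradient.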

[4] = system: T1, Histone deacetylase 6 (Danio rerio), F8W4B7 [H574A]; assay: Irreversible inhibition of Danio rerio HDAC6 H574A mutant catalytic domain 2 assessed as enzyme catalysed ring opening by measuring reduction in 2-(benzylamino)-N'-(2,2,2-trifluoroacetyl)pyrimidine-5-carbohydrazide formation at 100 uM incubated overnight by LC-MS analysis; procedure, shortened: as §1
[5] = biological target: T2, Histone deacetylase 6 (Danio rerio); assay: Irreversible inhibition of Danio rerio HDAC6 using RHKK(Ac)-AMC as fluorogenic substrate at 100 uM preincubated for 1 hr followed by dialysis for 21 hrs and substrate addition for 30 mins by microplate reader analysis; details: Sf9
Procedure, shortened: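 zCD2 at 1 μM was incubated with 100 μM inhibitor for 1 h, then dialysed at 4 °C against HEPES pH 7.5 buffer with 0.25% DMSO, overnight, sampled at 6 and 21 h. Each sample was mixed with 250 μM RHKK(Ac)-AMC (pre-mix level) for 30 min. Trypsin/TSA developer was then added and fluorescence read at ex 360/em 460. Triplicates.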

Row | Compound | inhibition [1] | inhibition [2] | Activity [3] | inhibition [4] | inhibition [5]
1 | FC(F)c1nnc(-c2cnc(NCc3ccccc3)nc2)o1 | Active | Active | 9 µM | Active | Active
2 | FC(F)(F)c1nnc(-c2cnc(NCc3ccccc3)nc2)o1 | Active | Active | 18 µM | Active | –
